Converted amounts (≈) assume the structure as drawn. The source made the active and inactive calls. The calls are words filed in the database; no cut-off is given here. Where a SMILES comes first, the peptide text is derived from it. Bridges are numbered along the chain shown (N, C = ends). [ ]: non-standard residue; d: D form. The star is where a group is joined. Ileψ(thiazoline)Cys = CC[C@H](C)[C@H](N)C1=N[C@H](C(=O)*)CS1; dOrn = NCCC[C@@H](N)C(=O)O
Experiments:
[1] = system: Mycobacterium tuberculosis; test: Antimicrobial activity against Mycobacterium bovis BCG by resazurine microtiter assay in presence of 1 mg/liter CCCP; format: functional; conditions: variant bovis BCG, Urine
Outline: (§1)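 Resazurin microdilution MIC (serial twofold dilutions, 8 days at 37°C plus 2 days after resazurin) run with a fixed subinhibitory level of efflux pump inhibitor (valinomycin, reserpine or CCCP) present throughout. Triplicate, repeated at least three times.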

[2] = system: Mycobacterium tuberculosis; test: Antimicrobial activity against Mycobacterium bovis BCG by resazurine microtiter assay; format: functional; conditions: variant bovis BCG, Urine
Outline: (§2)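 Resazurin microdilution in liquid medium: serial twofold compound dilutions, plates incubated 8 days at 37°C, then 2 more days after adding resazurin. MIC read from the indicator. Run in triplicate and repeated at least three times.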

[3] = system: Mycobacterium tuberculosis; test: Antimicrobial activity against Mycobacterium bovis BCG by twofold dilution method; format: functional; conditions: variant bovis BCG
Outline: (§3)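 Agar MIC: log-phase cultures diluted to 10^5 cells/ml, 10 µl spotted onto Middlebrook 7H10 plates with serial twofold antibiotic dilutions. Visible growth scored after 21 days at 37°C. Triplicate, repeated at least three times.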

[4] = system: Mycobacterium tuberculosis; test: Effect on intracellular redox potential in wild-type Mycobacterium bovis BCG assessed as accumulation of formazan at 5 mg/liter after 1 hr by MTT assay; format: functional, organism-based; conditions: variant bovis BCG
Outline: (§4)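 MTT reduction as an index of intracellular redox potential: cultures at OD600 0.2 treated with drug or solvent for 1 h at 37°C in quadruplicate wells, MTT (2 mg/ml stock) added, 3 h further incubation. Formazan solubilised with 10% SDS, 30 min shaking, absorbance at 600 nm. Repeated at least three independent times.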

[5] = system: Mycobacterium tuberculosis; test: Antimicrobial activity against Mycobacterium bovis BCG harboring pPAZ23 carrying p27-p55 operon by twofold dilution method; format: functional; conditions: variant bovis BCG; outline: as §3
[6] = system: Mycobacterium tuberculosis; test: Decrease in intracellular redox potential in wild-type Mycobacterium bovis BCG assessed as decreased accumulation of formazan at 256 mg/liter after 1 hr by MTT assay; format: functional, variant bovis BCG; set-up: scale not given: the % may be the effect or the level left; outline: as §4
[7] = system: Mycobacterium tuberculosis; test: Ratio of MIC for Mycobacterium bovis BCG harboring pPAZ23 carrying p27-p55 operon to MIC for wild-type Mycobacterium bovis BCG; format: functional, variant bovis BCG
[8] = system: Mycobacterium tuberculosis; test: Ratio of MIC for wild type Mycobacterium bovis BCG to MIC for Mycobacterium bovis BCG KOP55 harboring inactivated p55 gene; format: functional, variant bovis BCG
[9] = system: Mycobacterium tuberculosis; test: Increase in intracellular redox potential in wild-type Mycobacterium bovis BCG assessed as increased accumulation of formazan at 5 mg/liter after 1 hr by MTT assay; format: functional, variant bovis BCG; outline: as §4
[10] = system: Mycobacterium tuberculosis; test: Ratio of MIC for wild type Mycobacterium bovis BCG to MIC for wild type Mycobacterium bovis BCG in presence of 1 mg/liter CCCP; format: functional, variant bovis BCG
[11] = system: Mycobacterium tuberculosis; test: Antimicrobial activity against Mycobacterium bovis BCG by resazurine microtiter assay in presence of 0.5 mg/liter reserpine; format: functional; conditions: variant bovis BCG, Urine; outline: as §1
[12] = system: Mycobacterium tuberculosis; test: Antimicrobial activity against Mycobacterium bovis BCG by resazurine microtiter assay in presence of 0.1 mg/liter valinomycin; format: functional; conditions: variant bovis BCG, Urine; outline: as §1
[13] = system: Mycobacterium tuberculosis; test: Antimicrobial activity against Mycobacterium bovis BCG harboring pPAZ23 carrying p27-p55 operon by resazurine microtiter assay; format: functional; conditions: variant bovis BCG, Urine; outline: as §2

Q: How did the MIC [1] turn out when `CC[C@H](C)[C@H](N)C1=N[C@H](C(=O)N[C@@H](CC(C)C)C(=O)N[C@H](CCC(=O)O)C(=O)N[C@H](C(=O)N[C@H]2CCCCNC(=O)[C@H](CC(N)=O)NC(=O)[C@@H](CC(=O)O)NC(=O)[C@H](Cc3cnc[nH]3)NC(=O)[C@@H](Cc3ccccc3)NC(=O)[C@H]([C@@H](C)CC)NC(=O)[C@@H](CCCN)NC2=O)[C@@H](C)CC)CS1` [BACITRACIN] ({Ileψ(thiazoline)Cys}-L[dE]IK[dOrn]I[dF]H[dD]N; lactam 4-C) was run?
A: > 256 µg/mL

Q: What about the MIC [2] of the same molecule?
A: > 256 µg/mL

Q: With `N#CC(C#N)=NNc1cccc(Cl)c1` [CARBONYL CYANIDE M-CHLOROPHENYLHYDRAZONE] as the molecule, how does the MIC [2] read?
A: 4 µg/mL (≈ 19.5 µM)

Q: For `CN(C)CCCN1c2ccccc2Sc2ccc(Cl)cc21` [CHLORPROMAZINE], which MIC [3] is on record?
A: 4 µg/mL (≈ 12.5 µM)

Q: Which results are given for `CC(C)/N=c1\cc2n(-c3ccc(Cl)cc3)c3ccccc3nc-2cc1Nc1ccc(Cl)cc1` [CLOFAZIMINE]?
A: MIC [3]: 0.1 µg/mL (≈ 0.211 µM); Activity [4]: inactive; MIC [5]: 0.1 µg/mL (≈ 0.211 µM)

Q: Which Activity [6] does the source give for `CN(C)C(=O)/N=N/C(=O)N(C)C` [DIAMIDE] here?
A: 25%

Q: How did the Ratio [7] turn out when `Clc1ccc(COC(Cn2ccnc2)c2ccc(Cl)cc2Cl)cc1` (centres undefined) [ECONAZOLE] was run?
A: 2

Q: And the MIC [3]?
A: 6.4 µg/mL (≈ 16.8 µM)

Q: What about the Ratio [8] of the same molecule?
A: 4

Q: What about the MIC [5] of the same molecule?
A: 12.8 µg/mL (≈ 33.5 µM)

Q: `CC[C@@H](CO)NCCN[C@@H](CC)CO` [ETHAMBUTOL] was tested. Which MIC [2] did it give?
A: 4 µg/mL (≈ 19.6 µM)

Q: Which “fold change (FC)” value [9] does the source give for `CC1=CC(=O)c2ccccc2C1=O` [MENADIONE] here?
A: 3.5

Q: Which results are given for `CO[C@@H]1[C@@H](OC(N)=O)[C@@H](O)[C@H](Oc2ccc3c(O)c(NC(=O)c4ccc(O)c(CC=C(C)C)c4)c(=O)oc3c2C)OC1(C)C` [NOVOBIOCIN]?
A: MIC [1]: 4 µg/mL; Ratio [10]: 4; MIC [11]: 8 µg/mL; MIC [2]: 16 µg/mL (≈ 26.1 µM); MIC [12]: 8 µg/mL

Q: How did the MIC [2] turn out when `O=[N+]([O-])c1cn2c(n1)OC[C@@H](OCc1ccc(OC(F)(F)F)cc1)C2` [PRETOMANID] was run?
A: 0.25 µg/mL (≈ 0.696 µM)

Q: Which MIC [2] does the source give for `COC(=O)[C@H]1[C@H]2C[C@@H]3c4[nH]c5cc(OC)ccc5c4CCN3C[C@H]2C[C@@H](OC(=O)c2cc(OC)c(OC)c(OC)c2)[C@@H]1OC` [RESERPINE] here?
A: 2 µg/mL (≈ 3.29 µM)

Q: With `CO[C@H]1/C=C/O[C@@]2(C)Oc3c(C)c(O)c4c(O)c(c(/C=N/N5CCN(C)CC5)c(O)c4c3C2=O)NC(=O)/C(C)=C\C=C\[C@H](C)[C@H](O)[C@@H](C)[C@@H](O)[C@@H](C)[C@H](OC(C)=O)[C@@H]1C` [RIFAMPIN] as the molecule, how does the MIC [13] read?
A: 0.0032 µg/mL (≈ 0.00389 µM)

Q: What about the MIC [1] of the same molecule?
A: 0.0008 µg/mL

Q: And the Ratio [10]?
A: 4

Q: And the MIC [11]?
A: 0.0016 µg/mL

Q: What about the MIC [2] of the same molecule?
A: 0.0032 µg/mL (≈ 0.00389 µM)

Q: What about the MIC [12] of the same molecule?
A: 0.0016 µg/mL

Q: Which MIC [3] does the source give for `Oc1cc(Cl)ccc1Oc1ccc(Cl)cc1Cl` [TRICLOSAN] here?
A: 8 µg/mL (≈ 27.6 µM)

Q: With `CC(C)[C@@H]1NC(=O)[C@H](C)OC(=O)[C@@H](C(C)C)NC(=O)[C@@H](C(C)C)OC(=O)[C@H](C(C)C)NC(=O)[C@H](C)OC(=O)[C@@H](C(C)C)NC(=O)[C@@H](C(C)C)OC(=O)[C@H](C(C)C)NC(=O)[C@H](C)OC(=O)[C@@H](C(C)C)NC(=O)[C@@H](C(C)C)OC1=O` [VALINOMYCIN] as the molecule, how does the MIC [2] read?
A: 0.4 µg/mL (≈ 0.36 µM)

Q: Which MIC [13] does the source give for `CN[C@H](CC(C)C)C(=O)N[C@H]1C(=O)N[C@@H](CC(N)=O)C(=O)N[C@H]2C(=O)N[C@H]3C(=O)N[C@H](C(=O)N[C@H](C(=O)O)c4cc(O)cc(O)c4-c4cc3ccc4O)[C@H](O)c3ccc(c(Cl)c3)Oc3cc2cc(c3O[C@@H]2O[C@H](CO)[C@@H](O)[C@H](O)[C@H]2O[C@H]2C[C@](C)(N)[C@H](O)[C@H](C)O2)Oc2ccc(cc2Cl)[C@H]1O` [VANCOMYCIN] here?
A: 8 µg/mL (≈ 5.52 µM)

Q: And the Ratio [7]?
A: 2

Q: What about the MIC [1] of the same molecule?
A: 4 µg/mL

Q: And the MIC [2]?
A: 4 µg/mL (≈ 2.76 µM)

Q: And the Ratio [8]?
A: 16
